Most compounds without a hit are left out; they make up all but 3.7% or so of the library.
FGF22 binding: shifts melting point of recombinant human FGF22. recombinant FGF22 thermal shift, SYPRO orange fluorescence; percent of sucrose octasulfate shift, DMSO zero. Q9HCT0. AID 651658. 340,000 tested, 1.5% active. activity (Tm shift, normalised), % at 9.99 µM;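 active means mean Tm shift, scaled 0 neutral to 100 positive control, at about 1.3% or above, every replicate too, limit read from the data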
ERAP1 inh: ERAP1 (human) enzyme inhibition; Q9NZ08; recombinant ERAP1, Leu-AMC fluorescence, 60 min; inhibition, % at 10.7 µM; 340,000 tested, 0.15% active; AID 652197;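 active means mean replicate inhibition of at least 30%, or all replicates individually reaching that 30% level; inactive means mean below 30% and not every replicate reaching it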
DENV2 CPE: protects cells from dengue virus 2 cytopathic effect. DENV2-infected cells, cytopathic effect rescue, plate reader. CPE inhibition, % at 9.99 µM. 350,000 tested, 1.7% active. AID 651640; in the data active means CPE inhibition above about 20%, passing the limit was not always enough; tested in BHK-21 cells
E-selectin induc: induces E-selectin expression in human endothelial cells; 260,000 tested, 0.37% active; AID 686992; P16581; HUVEC E-selectin immunofluorescence imaging; normalized: neutral wells 0, TNF-alpha wells 100; activation, % at 7.58 µM;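 active means mean E-selectin-positive cell signal at least 10% of the positive control, reached in at least 60% of replicates, without over 20% cell loss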
Target sequence (P16581 whole entry, looked up): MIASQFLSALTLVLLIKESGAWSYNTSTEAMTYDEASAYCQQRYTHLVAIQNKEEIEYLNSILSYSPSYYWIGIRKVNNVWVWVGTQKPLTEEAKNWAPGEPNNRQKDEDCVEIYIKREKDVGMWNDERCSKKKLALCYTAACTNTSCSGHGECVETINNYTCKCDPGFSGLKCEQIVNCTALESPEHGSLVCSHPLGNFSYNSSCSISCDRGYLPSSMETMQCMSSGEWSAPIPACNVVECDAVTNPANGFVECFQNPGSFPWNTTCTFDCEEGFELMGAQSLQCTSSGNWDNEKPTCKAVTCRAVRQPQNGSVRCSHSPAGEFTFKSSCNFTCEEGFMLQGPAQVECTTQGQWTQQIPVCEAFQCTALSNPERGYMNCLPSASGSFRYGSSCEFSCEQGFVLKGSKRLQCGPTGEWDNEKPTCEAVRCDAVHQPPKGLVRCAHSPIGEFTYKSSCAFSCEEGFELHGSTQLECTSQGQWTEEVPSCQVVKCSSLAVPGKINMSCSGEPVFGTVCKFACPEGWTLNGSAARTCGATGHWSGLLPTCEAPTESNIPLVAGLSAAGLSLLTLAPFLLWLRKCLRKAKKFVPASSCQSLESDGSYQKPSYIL
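material = human umbilical vein endothelial cells (HUVEC), E-selectin induction | quantity = 3,000 cells/well | medium = EGM-2 growth medium on 0.1% gelatin-coated wells | technique = immunofluorescence imaging | read-out basis = % PE-positive cells | control set = TNF-alpha positive control, DMSO neutral control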
CFTR F508del cor: correctors of CFTR F508del function in bronchial epithelial cells. CFBE cells, YFP halide quenching; stimulated with forskolin plus potentiator P3; % fluorescence drop versus neutral controls. activity (quench increase), % at 7.58 µM. 350,000 tested, 0.36% active. AID 720511;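 active means mean added fluorescence quench of at least 8% versus neutral control, with both replicates also reaching 8%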;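 further: cells transiently co-express mutant CFTR-F508del with the halide-sensitive YFP; corrector assay measuring rescue of mutant channel to the surface after 24 h compound exposure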
Hits are given with their value; . = inactive; ? = inconclusive; / = no result given.

SMILES	FGF22 binding	ERAP1 inh	DENV2 CPE	E-selectin induc	CFTR F508del cor
CCOc1ccccc1N1CCN(C(=O)CSc2ccc3c(c2)OCCO3)CC1	.	.	.	78.7	.
CCOc1ccc(CCN2C(=S)N([C@@H](Cc3ccc(O)cc3)CN3CCC[C@@H]3CN3C(=S)NC[C@@H]3CC(C)C)C[C@@H]2CC(C)C)cc1	.	.	21.9	.	.
O=C(C[C@@H]1C[C@H]2c3cc(NC(=O)CC4CC4)ccc3O[C@H]2[C@@H](CO)O1)NCCN1CCCCC1	.	.	.	.	.
N/C(=N\OC(=O)c1cccc2ccccc12)c1ccccn1	.	.	.	.	.
C[C@@H]1CN([C@@H](C)CO)C(=O)Cc2cc(NC(=O)Nc3ccc(F)cc3)ccc2O[C@@H]1CN(C)C(=O)Nc1cccc2ccccc12	.	.	41	.	.
COc1ccc(NC(=O)Nc2ccc3c(c2)CC(=O)N([C@H](C)CO)C[C@@H](C)[C@H](CN(C)S(=O)(=O)c2cccs2)O3)cc1	.	.	?	.	.
CCNC(=O)[C@H]1[C@H](CO)[C@H]2Cn3c(ccc(-c4ccccc4)c3=O)[C@@H]1N2C(=O)c1ccccn1	.	.	.	.	.
CCNC(=O)C[C@@H]1CC[C@@H]2[C@@H](COc3ccc(NS(C)(=O)=O)cc3C(=O)N2C)O1	.	.	?	.	.
COc1cc(OC)c(C(=O)OCC(=O)NC2CCCCCCC2)cc1OC	.	.	.	.	.
CCN(CC)c1ccc(/C=C/c2cccc[n+]2C)c(OC)c1	.	.	.	/	.
CCCNC(=O)C[C@@H]1CC[C@H]2[C@H](COc3ccc(NC(=O)c4ccc(OC)cc4)cc3C(=O)N2C)O1	.	/	.	.	.
CC(=O)N1[C@@H](CO)[C@@H](c2ccccc2)C12CN(C(=O)c1ccc3c(c1)OCO3)C2	.	.	.	.	.
COc1cccc(NC(=O)c2ccc(OC(F)(F)F)cc2)c1	.	.	.	42	.
Cc1noc(C)c1NC(=O)N(C)C[C@H]1Oc2ccc(NC(=O)Cc3cn(C)c4ccccc34)cc2CC(=O)N([C@@H](C)CO)C[C@H]1C	.	.	.	.	.
CCN(CC)S(=O)(=O)c1ccc2[nH]c(=O)cc(C(=O)Nc3ccccc3N3CCCC3)c2c1	.	.	.	.	.
CC1(C)CC(=O)C2=C(C1)Nc1ccccc1NC2c1ccc(F)c(F)c1 (stereo not drawn)	.	.	23	.	.
C[C@@H]1CN([C@@H](C)CO)C(=O)Cc2cc(NS(=O)(=O)c3cn(C)cn3)ccc2O[C@H]1CN(C)Cc1ccccc1	.	.	25	.	.
COc1ccc(S(=O)(=O)Nc2ccc3c(c2)C(=O)N([C@H](C)CO)C[C@@H](C)[C@H](CN(C)C(=O)Nc2ccc(C(F)(F)F)cc2)OCCCC[C@@H](C)O3)cc1	1.2	.	.	.	.
N#CC1=C(SCC(=O)NC23CC4CC(CC(C4)C2)C3)NC(=O)C(C#N)C12CCCCC2 (stereo not drawn)	1.9	.	.	/	.
O=C(COC(=O)CN1C(=O)NC2(CCCC2)C1=O)Nc1ccc(C(F)(F)F)cc1[N+](=O)[O-]	.	.	31.9	/	.
C[C@H](CO)N1C[C@H](C)[C@H](CN(C)C)Oc2ccc(NC(=O)Cn3cnnn3)cc2CC1=O	.	.	.	/	.
CN(C)c1ccc(C=c2c3cc([N+](=O)[O-])ccc3n3c2cc(-c2ccccc2)[n+]3C)cc1	.	.	?	218	.
O=S(=O)(CCN1CCCCC1)CCS(=O)(=O)CCN1CCCCC1	43.6	.	.	.	.
CCn1nc(C)c(NC(=O)c2ccc(Cl)cc2)c1C	.	.	.	.	.
C[n+]1ccccc1C1CCCC/C1=N\NC(N)=S (stereo not drawn)	43.2	43.5	.	/	.
SMILES	FGF22 binding	ERAP1 inh	DENV2 CPE	E-selectin induc	CFTR F508del cor
CCOC(=O)c1c(NC(=O)CSc2ncccn2)sc2c1CCN(Cc1ccccc1)C2	43	.	/	/	.
CCN(CC)S(=O)(=O)c1ccc2[nH]c(=O)cc(C(=O)NCC(c3ccco3)N3CCCC3)c2c1 (stereo not drawn)	.	.	27	.	.
O=C(Cn1cccn1)N1CCCC(Nc2ccc(F)c(F)c2)C1 (stereo not drawn)	.	.	27	.	.
Cc1ccc(S(=O)(=O)Nc2cccc3c2O[C@@H](CN(C)S(=O)(=O)c2cccs2)[C@H](C)CN([C@H](C)CO)C3=O)cc1	.	.	.	.	.
CC(C)NC(=O)N(C)C[C@H]1Oc2ncc(C#Cc3ccncc3)cc2C(=O)N([C@@H](C)CO)C[C@@H]1C	.	.	.	.	.
CC(C)c1cccc(C(C)C)c1NC(=O)COC(=O)[C@H](C)NC(N)=O	.	.	.	.	.
CCOc1cccc(C(=O)NC(=S)Nc2ccc(Cl)cc2C(=O)O)c1	43.5	.	.	.	.
O=C(C[C@H]1CC[C@H]2[C@@H](COC[C@@H](O)CN2C(=O)c2ccccn2)O1)N1CCN(c2ccccc2)CC1	.	.	.	.	.

Screening data from PubChem.
